Yeast fitness data for 38 variants are collected here from the RNAGym collection of RNA variant scans (doi:10.1126/science.aae0568).

B1: tRNA (parent)
chain: GUUCCGUUGGCGUAAUGGUAACGCGUCUCCCUCCUAAGGAGAAGACUGCGGGUUCGAGUCCCGUACGGAACG

Fewer inactive variants are shown than the library holds.

Variants of B1 are the subject of this data set. In words: yeast fitness relative to wild type (ratio to wild type); higher = fitter; tRNA-Arg(CCU), competitive growth, 37 C, YPD. In a few lines:
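Changes in genotype frequencies gave Darwinian fitness relative to wild type. Frequencies were read by 100-nucleotide paired-end sequencing of gene amplicons before and after pooled Saccharomyces cerevisiae strains, carrying tRNA-Arg(CCU) gene variants at the native locus, were competed in YPD at 37°C for 24 hours in six replicates. A genotype was kept only with ≥ 100 starting reads, and estimates < 0.5 were set to 0.5.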
As for GUUCCGUUGGCGUAAUGGUAACGUGUCUGCCUUCUAAGGAGAAGACUGCGGGUUCGGGUCCCGUACGGAACG [C24U C29G C33U A57G], the yeast fitness was at most 0.5.

Take GUUCCGUUGGCGUAAUGGUAACGUGUUUCCCUCCUAAGGAGACGACCGCGGGUUCGAGUCCCGUACGGAACG [C24U C27U A43C U47C]: the yeast fitness stood at 0.618.

Turning to GUUCCGUUGGCGUAAUGGUAACGUGUCUCCCUCCUAAGGAGAAGUCUGCGGGUUCGAGUCCCGUACGGUACG [C24U A45U A69U], the yeast fitness was found to be 0.78.

Consider GUUCCGUUGGCGUAAUGGUAACGUGUCUUCGUCCUAAGGAGAAGACUGCGGGUUCGAGUCCCGUACGGAACG [C24U C29U C31G], for which the yeast fitness worked out at 0.806.

Take GUUCCGUUGGCGUAAUGGUAACGUGUCUCCCUCCUAAGGAGAUGACCGCGGGUUCGAGUCCCGUACGGAACG [C24U A43U U47C]: the yeast fitness is 0.794.

For GUUCCGUUGGCGUAAUGGUAACGUGUGUCCCUCCUAAGGAGAAGACUGCGGGUUCGAGUCCCGUCCGGAACG [C24U C27G A65C], the yeast fitness was at most 0.5.

With GUUCCGUUGGCGUAAUGGUAACGUGUCUCCAUAUUAAGGAGAAGAAUGCGGGUUCGAGUCCCGUACGGAACG [C24U C31A C33A C34U C46A], the yeast fitness was at most 0.5.

On to GUUCCGUUGGCGUAAUGGUAACGUGUCUUCCUCCUCAGGAGUAGACUGCGGGUUCGUGUCCCGUACGGAACG [C24U C29U A36C A42U A57U], for which the yeast fitness was 0.518.

On to GUUCCGUUGGCGUAAUGGUAACGUGUCUCCCUCCUAAGGAGAAGACUGCGGGUUCGCGUCCCGUACGUAACG [C24U A57C G68U], for which the yeast fitness was at most 0.5.

Consider GUUCCGUUGGCGUAAUGGUAACGUGUCUGCCUCCUAAGGAGAAGACUGCGGGUUCGAGUUCCGUAUGGAACG [C24U C29G C60U C66U], for which the yeast fitness was at most 0.5.

With GUUCCGUUGGCGUAAUGGUAACGUGUCUUCCUCCUAAGGAGGAGACUGCGGGUUUGAGUCCCGUACGGAACG [C24U C29U A42G C55U], the yeast fitness was at most 0.5.

For GUUCCGUUGGCGUAAUGGUAACGUGUCUCCCUCCUAAGGAGAUGACUGCGGGUUGGAGUCCCGUACGGAACG [C24U A43U C55G], the yeast fitness is 0.588.

GUUCCGUUGGCGUAAUGGUAACGUGUGUCCCUCCUAAGGAGAAGACUGCGGGUUCGAGACCCGUACGGAGCG [C24U C27G U59A A70G]: the yeast fitness was at most 0.5.

As for GUUCCGUUGGCGUAAUGGUAACGUGUCUCCCUCCUAAGGAGAAGACUGCGGGUUCGAGUCCCGUACGGUCCG [C24U A69U A70C], the yeast fitness was determined as 0.756.

For the variant GUUCCGUUGGCGUAAUGGUAACGUGUCUCCAUCCUAAGGAGAAGACUGCGGGUUCGCGUCCCGUACGGAACG [C24U C31A A57C], the yeast fitness stood at 0.704.

As to GUUCCGUUGGCGUAAUGGUAACGUGUCUCCCUCCUAAGGAGAAGUCUGCGGGUUCGAAUCCCGUACGGAACG [C24U A45U G58A], the yeast fitness amounted to 0.647.

Consider GUUCCGUUGGCGUAAUGGUAACGUGUCUGCCUCCUAAGGAGAAGACUGCGGGUUCGAGUCCCGUACGGAACG [C24U C29G], for which the yeast fitness was determined as 0.674.

In the case of GUUCCGUUGGCGUAAUGGUAACGUGUUUCCCUCCUAAGGAGAAGACUGCCGGUUCGAGUCCCGUACGGAACG [C24U C27U G50C], the yeast fitness is at most 0.5.

For the variant GUUCCGUUGGCGUAAUGGUAACGUGUCUCUGUCCUAAGGAGAAGACUGCGGGUUCGAGUCCCGUACGGAACG [C24U C30U C31G], the yeast fitness is 0.623.

Take GUUCCGUUGGCGUAAUGGUAACGUGUCUUCCUCCUUAGGAGAAGACUGCGGGUUCGAGUCCCGUACGGACCG [C24U C29U A36U A70C]: the yeast fitness was at most 0.5.

Consider GUUCCGUUGGCGUAAUGGUAACGUGUCUCCAUCUUAAGGAGAAGACUGCGGGUUCGAGUCCCGUACGGAACG [C24U C31A C34U], for which the yeast fitness was at most 0.5.

Turning to GUUCCGUUGGCGUAAUGGUAACGUGUCUCCCUCCUAAGGAGAAGACUGCGGGUUCGCGUCACGUACGGAGCG [C24U A57C C61A A70G], the yeast fitness is at most 0.5.

GUUCCGUUGGCGUAAUGGUAACGUGUCUCGAUCCUAAGGAGAGGACUGCGGGUUCGAGUCCCGUACGGAACG [C24U C30G C31A A43G]: the yeast fitness is at most 0.5.

GUUCCGUUGGCGUAAUGGUAACGUGUCUCUCUCCUAAGGCGAAGACUGCGGGUUCGAGUCCCGUACGCAACG [C24U C30U A40C G68C]: the yeast fitness is 0.545.

Regarding GUUCCGUUGGCGUAAUGGUAACGUGUCUCCCUCCUAAGGAGAAGACUGCGGGUUCGCGUUCCGUACCGAACG [C24U A57C C60U G67C], the yeast fitness was at most 0.5.

Regarding GUUCCGUUGGCGUAAUGGUAACGUGUCUCACUCCUAAGGAGAAGACUGCGGGUUCGAGUCCCGUGCGGAACG [C24U C30A A65G], the yeast fitness is at most 0.5.

With GUUCCGUUGGCGUAAUGGUAACGUGUAUCCCUCCUAAGGAGAAGACUGCGGGAUCGAGUCCCGUAUGGAACG [C24U C27A U53A C66U], the yeast fitness was at most 0.5.

Take GUUCCGUUGGCGUAAUGGUAACGUGUCUCCCUCCUAAGGAGAAGACUGCGGGUUCGAGUCCCGUUCGGCACG [C24U A65U A69C]: the yeast fitness was determined as 0.564.

GUUCCGUUGGCGUAAUGGUAACGUGUAUCUCUCCUAAGGAGAAGACUGCGGGUUCGAGUCCCGUACGGAACG [C24U C27A C30U]: the yeast fitness was found to be 0.597.

As for GUUCCGUUGGCGUAAUGGUAACGUGUCUCCCUCCUAAGGAGAAGUCUGCGGGUUCGCGUCCCGUACGAAACG [C24U A45U A57C G68A], the yeast fitness is at most 0.5.

Turning to GUUCCGUUGGCGUAAUGGUAACGUGUCUCCAUCAUAAGGAGAAGACUGCGGGUUCCAGUCCCGUACGGAACG [C24U C31A C34A G56C], the yeast fitness was at most 0.5.

Take GUUCCGUUGGCGUAAUGGUAACGUGUCUCCCUCCUAAGGAGAAGACUGCGGGUUCGAGUCCCGUACGGUACG [C24U A69U]: the yeast fitness worked out at 0.99.

On to GUUCCGUUGGCGUAAUGGUAACGUGUCUCCCUCCUAAGGAGAAGACUGCGGGUUCGAGUCCCGUACGGCACG [C24U A69C], for which the yeast fitness is 0.887.

Take GUUCCGUUGGCGUAAUGGUAACGUGUCUCCCUCCUAAGGAGAAGUCUGCGGGUUCGAGUCCCGUACGGAACG [C24U A45U]: the yeast fitness stood at 0.919.

GUUCCGUUGGCGUAAUGGUAACGUGUCUCCCUCCUAAGGAGAAGCCUGCGGGUUCGAGUCGCGUACGGAACG [C24U A45C C61G]: the yeast fitness was at most 0.5.

In the case of GUUCCGUUGGCGUAAUGGUAACGUGUCUCCCUCCUAAGGAGAAGGGUGCGGGUUGGAGUCCCGUACGGAACG [C24U A45G C46G C55G], the yeast fitness turned out to be 0.588.

Turning to GUUCCGUUGGCGUAAUGGUAACGUGUCUCCCUCCUAAGGAGAAGUCUGCGGGUUUGAGUCCCGUACGGAACG [C24U A45U C55U], the yeast fitness stood at 0.569.

Take GUUCCGUUGGCGUAAUGGUAACGUGUCUCCCUCCUAAGGAGAAGUCUGCGGGUUCGAAUCCCGUGCGGAACG [C24U A45U G58A A65G]: the yeast fitness is 0.794.
